Here are results for six compounds from ChEMBL document CHEMBL2321753, “Synthesis and biological evaluation of radioiodinated quinacrine-based derivatives for SPECT imaging of Aβ plaques” (Eur J Med Chem, 2013).

Structures are written as SMILES. A value given as a limit tells only on which side of the number the result lay.

As a reminder, the Ki is a dissociation constant, usually derived from enzyme kinetics or from competition with a known ligand. Low readings indicate higher affinity, high ones lower affinity.

Sequence of Amyloid-beta precursor protein (P05067 whole entry): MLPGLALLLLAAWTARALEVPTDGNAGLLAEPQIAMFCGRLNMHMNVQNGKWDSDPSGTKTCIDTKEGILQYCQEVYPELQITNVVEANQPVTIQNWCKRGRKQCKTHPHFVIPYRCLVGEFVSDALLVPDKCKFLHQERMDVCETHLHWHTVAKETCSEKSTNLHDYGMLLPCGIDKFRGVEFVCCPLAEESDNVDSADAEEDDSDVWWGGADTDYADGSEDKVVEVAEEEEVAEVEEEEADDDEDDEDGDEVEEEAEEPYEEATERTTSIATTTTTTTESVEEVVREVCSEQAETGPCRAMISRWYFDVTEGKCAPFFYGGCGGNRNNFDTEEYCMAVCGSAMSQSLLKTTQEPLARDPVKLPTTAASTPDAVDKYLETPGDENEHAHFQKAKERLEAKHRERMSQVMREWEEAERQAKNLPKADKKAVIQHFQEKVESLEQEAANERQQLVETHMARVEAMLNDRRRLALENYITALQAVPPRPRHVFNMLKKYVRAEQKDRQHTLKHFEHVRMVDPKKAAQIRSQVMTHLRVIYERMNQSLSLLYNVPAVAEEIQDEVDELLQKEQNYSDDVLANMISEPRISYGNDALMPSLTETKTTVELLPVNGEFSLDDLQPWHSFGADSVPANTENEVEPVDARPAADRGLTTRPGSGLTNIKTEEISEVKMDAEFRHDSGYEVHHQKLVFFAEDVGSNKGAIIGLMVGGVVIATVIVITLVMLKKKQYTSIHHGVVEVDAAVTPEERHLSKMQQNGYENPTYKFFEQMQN

This test addresses Amyloid-beta precursor protein (Homo sapiens, UniProt P05067). Kind of test: Displacement of [125I]IMPY from amyloid beta (1 to 42) (unknown origin) after 3 hrs by gamma counting. The method in brief:
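Filtered through GF/B filters and bound radioactivity gamma-counted. IC50 from displacement curves of three independent experiments; Ki calculated with the Cheng–Prusoff equation.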
(In a radioligand displacement assay an active substance lowers the binding of a labelled ligand.)
Take `CNc1c2ccc(I)cc2nc2ccc(OC)cc12`: the Ki worked out at 13.8 nM.
In the case of `COc1ccc2nc3cc(I)ccc3c(OC)c2c1`, the Ki amounted to 28.9 nM.
Take `COc1ccc2nc3cc(I)ccc3c(N(C)C)c2c1`: the Ki amounted to 121 nM. Compared with the last compound, the Ki is about 4.2-fold higher.
For `COc1ccc2nc3cc(I)ccc3c(N)c2c1` the value was 83.5 nM; for `COc1c2ccc(I)cc2nc2ccc(N(C)C)cc12`, 30 nM; for `COc1c2ccccc2nc2cc(I)ccc12`, > 10000 nM.
